Results taken from the RNAGym collection of RNA variant scans (doi:10.1126/science.aae0568).
Fewer inactive variants are shown than the library holds.

B1: tRNA (parent)
chain: GUUCCGUUGGCGUAAUGGUAACGCGUCUCCCUCCUAAGGAGAAGACUGCGGGUUCGAGUCCCGUACGGAACG

Variants of: B1
Test: yeast fitness relative to wild type (ratio to wild type); higher = fitter; tRNA-Arg(CCU), competitive growth, 37 C, YPD
Method in brief: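 Genotype frequency changes were the basis for Darwinian fitness relative to wild type. The frequencies came from 100-nucleotide paired-end sequencing of gene amplicons from the start population and each end population of pooled yeast strains with tRNA-Arg(CCU) gene variants at the native locus. Competition ran in YPD at 37°C for 24 hours in six replicates, genotypes needed ≥ 100 starting reads, and estimates < 0.5 were set to 0.5.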

Variant | yeast fitness
GUUCCGUUGGCGUAAUGGUAACGCCUCCCCCUCCUAAGGAGAAGACUGCGGGUUCGAGUCCUGUACGGACCG [G25C U28C C62U A70C] | ≤ 0.5
GUUCCGUUGGCGUAAUGGUAACGCCUCUCCCCCCUAAGGAGAAGACUGCGGGUUCGAGUCCCGUACGGAACG [G25C U32C] | 0.948
GUUCCGUUGGCGUAAUGGUAACGCCUCUCCCGCCUAAGGAGAAGACUGCGGGUUCGAGUCCCGUACGGAACG [G25C U32G] | 0.655
GUUCCGUUGGCGUAAUGGUAACGCCUCUCCCGCCUAAAGAGAAGACUGCGGGUUCGAGUCUCGUACGGAACG [G25C U32G G38A C61U] | ≤ 0.5
GUUCCGUUGGCGUAAUGGUAACGCCUCUCCCUCCUAAGGAGAAGACUGCGGGCUCGAGUCCCGUCCGGAACG [G25C U53C A65C] | 0.697
GUUCCGUUGGCGUAAUGGUAACGCCUCUCCCUCCUAAGGAGAAGACUGCGGGUGCGAGUCCCGUACGGAACG [G25C U54G] | 0.581
GUUCCGUUGGCGUAAUGGUAACGCUUCUCCCUCCUUAGGAGAAGACUGCGGGUUCGAGUCUCGUACGGAACG [G25U A36U C61U] | ≤ 0.5
GUUCCGUUGGCGUAAUGGUAACGCUUCUCCCUCCUUAGGAGAAGACUGCGGGUUCCAGUCCCGUACGGAACG [G25U A36U G56C] | ≤ 0.5
GUUCCGUUGGCGUAAUGGUAACGCUUCUCCCUCCUUAGGAGAAGACUGCGGGUUCCAGUCCCGUCUGGAACG [G25U A36U G56C A65C C66U] | ≤ 0.5
GUUCCGUUGGCGUAAUGGUAACGCUUCUCCCUCCUAAGGAGAAGACUGCGGGUUCGAGUCCCGUUCGGAACG [G25U A65U] | 1.02
GUUCCGUUGGCGUAAUGGUAACGCUUCUGCCUCCUAAGGAGCAGACUGCGGGUUCGAGUCCCGUACGGAACG [G25U C29G A42C] | ≤ 0.5
GUUCCGUUGGCGUAAUGGUAACGCUUCUGCCUCCUAAGGAGCAGACUGCGGGUUCGAGUCCCGUAUAGAACG [G25U C29G A42C C66U G67A] | ≤ 0.5
GUUCCGUUGGCGUAAUGGUAACGCUUCUCACUCCUAAGGAGAAGAAUGCGGGUUCGAGUCCCGUACGGAACG [G25U C30A C46A] | 0.581
GUUCCGUUGGCGUAAUGGUAACGCUUCUCCCCCCUUAGGAGAAGACUGCGGGUUCCAGUCCCGUCCGGAACG [G25U U32C A36U G56C A65C] | ≤ 0.5
GUUCCGUUGGCGUAAUGGUAACGCUUCUCCCUCCUAAGGAGAAGACUGCGGGUUCGAGUCCCGAACGGAACG [G25U U64A] | 0.687
GUUCCGUUGGCGUAAUGGUAACGCGACUCCCUCCUUAGGAGAAGACUGCGGGUUCGAGUCCCGUACGGAACG [U26A A36U] | 0.606
GUUCCGUUGGCGUAAUGGUAACGCGACUCCCUCCUUAGGAGAAGACUGAGGGUUCGAGUCCCGUACGGAACG [U26A A36U C49A] | ≤ 0.5
GUUCCGUUGGCGUAAUGGUAACGCGACUCCCUCCUACGGAGAAGACUGUGGGUUCAAGUCCCGUACGGAACG [U26A A37C C49U G56A] | ≤ 0.5
GUUCCGUUGGCGUAAUGGUAACGCGACUCCCUCCUAGGGAGAAGACUGCGGGUUCGAGUCCCGAACGGAACG [U26A A37G U64A] | ≤ 0.5

Variant | yeast fitness
GUUCCGUUGGCGUAAUGGUAACGCGACUCCCUCCUAAGGCGAAGACUGCGGGUUCGAGUCCCGUAAGGAACG [U26A A40C C66A] | ≤ 0.5
GUUCCGUUGGCGUAAUGGUAACGCGACUCCCUCCUAAGGCGAAGACUGCGGGUACGAGUCCCGUACGGAACG [U26A A40C U54A] | ≤ 0.5
GUUCCGUUGGCGUAAUGGUAACGCGACUCCCUCCUAAGGGGAAGACUGCGGGUUCGAGUCCCGUACGGAACG [U26A A40G] | 0.657
GUUCCGUUGGCGUAAUGGUAACGCGACUCCCUCCUAAGGGGAAGACUGCGGGUUCGACUCCCGUACUGAACG [U26A A40G G58C G67U] | 0.556
GUUCCGUUGGCGUAAUGGUAACGCGACUCCCUCCUAAGGUGAAGACUGCGGGUUCGAGUCUCGUACGGAACG [U26A A40U C61U] | 0.656
GUUCCGUUGGCGUAAUGGUAACGCGACUCCCUCCUAAGGAGCAGACUGCGGGUUCGAGUCCCGUACGGAACG [U26A A42C] | 0.97
GUUCCGUUGGCGUAAUGGUAACGCGACUCCCUCCUAAGGAGCAGGCUGUGGGUUCGAGUCCCGUACGGAACG [U26A A42C A45G C49U] | ≤ 0.5
GUUCCGUUGGCGUAAUGGUAACGCGACUCCCUCCUAAGGAGCAGACUGUGGGUUCGAGUGCCGCAAGGAACG [U26A A42C C49U C60G U64C C66A] | ≤ 0.5
GUUCCGUUGGCGUAAUGGUAACGCGACUCCCUCCUAAGGAGGAGACUGCGGGUUCGAGUCCCGUACGGAACG [U26A A42G] | 0.891
GUUCCGUUGGCGUAAUGGUAACGCGACUCCCUCCUAAGGAGGAGACUCCGGGUUCGAGUCCGGUACGGAACG [U26A A42G G48C C62G] | ≤ 0.5
GUUCCGUUGGCGUAAUGGUAACGCGACUCCCUCCUAAGGAGGAGACCGCGGGUUCGAGUCCCAUACGGAACG [U26A A42G U47C G63A] | 0.519
GUUCCGUUGGCGUAAUGGUAACGCGACUCCCUCCUAAGGAGACGACUGCGGGUUCGAGUCCCGUACGGAACG [U26A A43C] | 0.966
GUUCCGUUGGCGUAAUGGUAACGCGACUCCCUCCUAAGGAGAGGACUGCGGGUUCGAGUCCCGUACGGCACG [U26A A43G A69C] | 0.649
GUUCCGUUGGCGUAAUGGUAACGCGACUCCCUCCUAAGGAGAUGACUGCGGGUUCGAGUCCCGUUCGGAACG [U26A A43U A65U] | 0.618
GUUCCGUUGGCGUAAUGGUAACGCGACUCCCUCCUAAGGAGAAGGCUGCGGGUUCGAGUCCCGUAGUGAACG [U26A A45G C66G G67U] | ≤ 0.5
GUUCCGUUGGCGUAAUGGUAACGCGACUCCCUCCUAAGGAGAAGUCUGCGGGUUCGAGUCCCGUACGGAACG [U26A A45U] | 1.03
GUUCCGUUGGCGUAAUGGUAACGCGACUCCCUCCUAAGGAGAAGACUGCGGGUUCGCGUCCCGUACGGAACG [U26A A57C] | 0.64
GUUCCGUUGGCGUAAUGGUAACGCGACUCCCUCCUAAGGAGAAGACUGCGGGUUCGCGUCCCGUACGGAUCG [U26A A57C A70U] | ≤ 0.5
